The source made the active and inactive calls. The calls are words filed in the database; no cut-off is given here.
Legend:
[1] = molecular target: T1, DNA topoisomerase 2-alpha (Homo sapiens, UniProt P11388); assay: Inhibition of human topoisomerase 2 alpha-mediated relaxation of supercoiled pHOT DNA after 30 mins by agarose gel electrophoresis
SK-BR-3 = assay: Growth inhibition against human SK-BR-3 cells after 24 hrs by MTT assay; assay type: functional; settings: SK-BR-3, 24 h
Method in brief: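 SK-BR-3 cells in DMEM:F-12 (1:1) with 10% fetal calf serum, L-glutamine, nonessential amino acids and penicillin/streptomycin were seeded at 20 000 cells/well overnight. Drug was added in fresh medium (500 μM to 10 nM) for 24 h at 37 °C/5% CO2. MTT was added for 3 h, detergent solubilization ran overnight at room temperature, then absorbance was read. Values were normalized to untreated wells; GI50 from a sigmoidal fit; triplicate.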

[2] = molecular target: T1, DNA topoisomerase 2-alpha; assay: Inhibition of human topoisomerase 2 alpha-mediated relaxation of supercoiled pHOT DNA at 100 uM after 30 mins by agarose gel electrophoresis
Method in brief: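 Single-concentration gel run at 100 μM drug, added from DMSO stock. Commercial human topo IIα (~2 units) with supercoiled pHOT DNA in reaction buffer (20 μL final), 37 °C for 30 min. The reaction was stopped with SDS plus proteinase K (37 °C, 15 min) and electrophoresed on 1% agarose (5 h, 5 V/cm). Gels were ethidium bromide pre- or post-stained and scored for supercoiled, relaxed and linear DNA.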

T1 sequence (P11388 whole entry): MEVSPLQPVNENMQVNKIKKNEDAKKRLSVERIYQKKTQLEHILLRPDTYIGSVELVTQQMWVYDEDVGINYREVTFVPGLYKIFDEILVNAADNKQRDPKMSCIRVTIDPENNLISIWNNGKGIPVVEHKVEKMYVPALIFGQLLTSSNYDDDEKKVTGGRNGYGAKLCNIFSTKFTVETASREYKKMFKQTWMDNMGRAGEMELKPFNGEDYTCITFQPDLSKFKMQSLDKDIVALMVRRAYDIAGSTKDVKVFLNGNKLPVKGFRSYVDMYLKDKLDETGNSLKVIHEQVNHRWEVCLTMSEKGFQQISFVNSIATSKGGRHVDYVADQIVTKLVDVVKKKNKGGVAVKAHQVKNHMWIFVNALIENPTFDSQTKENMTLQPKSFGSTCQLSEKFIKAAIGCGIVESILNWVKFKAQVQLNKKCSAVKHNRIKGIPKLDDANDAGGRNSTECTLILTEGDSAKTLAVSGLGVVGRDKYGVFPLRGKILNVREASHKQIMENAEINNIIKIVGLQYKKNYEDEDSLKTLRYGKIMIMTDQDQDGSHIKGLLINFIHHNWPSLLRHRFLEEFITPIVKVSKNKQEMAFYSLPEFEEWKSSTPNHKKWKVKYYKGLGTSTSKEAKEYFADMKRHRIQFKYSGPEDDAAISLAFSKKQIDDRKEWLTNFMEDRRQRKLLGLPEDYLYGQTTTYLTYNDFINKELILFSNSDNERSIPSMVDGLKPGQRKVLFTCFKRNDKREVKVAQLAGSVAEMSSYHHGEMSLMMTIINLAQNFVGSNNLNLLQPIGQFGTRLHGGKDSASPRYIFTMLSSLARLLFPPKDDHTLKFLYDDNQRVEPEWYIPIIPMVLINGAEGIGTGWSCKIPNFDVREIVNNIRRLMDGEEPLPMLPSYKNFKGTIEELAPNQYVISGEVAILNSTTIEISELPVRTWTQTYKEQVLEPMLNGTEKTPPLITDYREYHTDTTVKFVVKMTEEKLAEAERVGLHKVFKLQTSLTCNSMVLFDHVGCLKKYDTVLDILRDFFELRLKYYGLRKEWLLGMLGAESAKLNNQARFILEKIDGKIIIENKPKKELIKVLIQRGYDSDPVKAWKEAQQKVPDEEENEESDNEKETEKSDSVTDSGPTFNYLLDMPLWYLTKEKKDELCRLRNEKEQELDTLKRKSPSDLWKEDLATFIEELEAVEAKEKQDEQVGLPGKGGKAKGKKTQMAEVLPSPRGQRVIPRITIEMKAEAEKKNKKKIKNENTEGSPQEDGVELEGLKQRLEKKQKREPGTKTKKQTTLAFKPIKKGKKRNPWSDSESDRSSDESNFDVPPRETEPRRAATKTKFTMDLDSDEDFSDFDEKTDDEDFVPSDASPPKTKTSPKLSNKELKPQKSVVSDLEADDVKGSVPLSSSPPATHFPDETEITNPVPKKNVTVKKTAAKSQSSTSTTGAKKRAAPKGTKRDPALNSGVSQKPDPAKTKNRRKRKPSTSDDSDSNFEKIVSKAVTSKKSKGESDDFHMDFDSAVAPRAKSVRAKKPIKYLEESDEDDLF

SMILES	IC50 [1] [µM]	GI50 (SK-BR-3) [µM]	inhibition [2]
S=C(NCc1ccccc1)N/N=C/c1ccccn1	> 100	4.6	inactive
CCNC(=S)N/N=C(\C)c1ccccn1	79	5.9	Active
C=CCNC(=S)N/N=C(\C)c1ccccn1	> 100	6.1	inactive
CNC(=S)N/N=C(\C)c1ccccn1	92	5.5	Active
C/N=C(\S)N/N=C(\C)c1cnccn1	> 100	7.9	inactive

Results, then the compound that gave them:

IC50 [1] [µM]	GI50 (SK-BR-3) [µM]	inhibition [2]	SMILES
> 100	4.3	inactive	S=C(N/N=C/c1ccccn1)N1CCCC1
76	7.1	Active	CNC(=S)N/N=C/c1ccccn1
94	6.3	Active	CCNC(=S)N/N=C/c1ccccn1
> 100	8.1	inactive	C=CCNC(=S)N/N=C/c1ccccn1
> 100	7.4	inactive	N/C(S)=N/N=C/c1ccccn1
> 100	7.7	inactive	CC(C)NC(=S)N/N=C/c1ccccn1

From ChEMBL document CHEMBL1765066, “Role of metalation in the topoisomerase IIα inhibition and antiproliferation activity of a series of α-heterocyclic-N4-substituted thiosemicarbazones and their Cu(II) complexes” (J Med Chem, 2011)
